Measurements reported in ChEMBL document CHEMBL4422632, “Design of Novel Inhibitors of Human Thymidine Phosphorylase: Synthesis, Enzyme Inhibition, in Vitro Toxicity, and Impact on Human Glioblastoma Cancer” (J Med Chem, 2019).
Active and inactive are the calls of the source. The calls are words filed in the database; no cut-off is given here.

Experiments:
[1] = Cytotoxicity against human U87MG cells assessed as cell viability at 100 uM after 72 hrs by MTT assay relative to control; format: cell-based, U-87MG ATCC; conditions: read-out: Activity
Method in brief: (§1)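 Cells grown in DMEM with 10% FBS at 37 °C, 5% CO₂; seeded 2 x 10³ cells/well, adhered 24 h, then exposed 72 h. MTT: 1 mg/mL for 3 h, formazan in DMSO, absorbance 595 nm. NRU: neutral red 25 µg/mL in serum-free medium for 3 h, desorbed in ethanol:acetic acid:water. Viability as % of untreated control; mean ± SEM of three to five independent experiments in triplicate.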

[2] = Cytotoxicity against African green monkey Vero cells assessed as cell viability at 1000 uM after 72 hrs by neutral red uptake-based assay relative to control; conditions: chlorocebus sabaeus, read-out: Activity; method in brief: as §1
[3] = Cytotoxicity against human HaCaT cells assessed as cell viability at 25 uM after 72 hrs by MTT assay relative to control; format: cell-based; conditions: read-out: Activity; method in brief: as §1
[4] = Elimination rate constant in CF1 mouse at 50 mg/kg, ip by non-compartmental analysis; format: ADME, organism-based; conditions: in vivo
[5] = Cytotoxicity against African green monkey Vero cells assessed as cell viability at 500 uM after 72 hrs by neutral red uptake-based assay relative to control; conditions: chlorocebus sabaeus, read-out: Activity; method in brief: as §1
[6] = Cytotoxicity against mouse RAW264.7 cells assessed as cell viability at 25 uM after 72 hrs by MTT assay relative to control; format: cell-based; conditions: read-out: Activity
Method in brief: (§2)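 Cells kept in DMEM with 10% heat-inactivated FBS, 1% penicillin-streptomycin and 0.1% fungizone at 37 °C, 5% CO₂. U-87 MG seeded at 2 x 10^3 cells/well, RAW 264.7 at 5 x 10^2, adhered 24 h, then exposed 72 h. MTT: 1 mg/mL for 3 h, formazan in DMSO, A595. NRU: 25 μg/mL dye, 3 h, ethanol:acetic acid:water desorb. Untreated wells = 100%; three to five independent experiments in triplicate.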

[7] = AUMCt in CF1 mouse at 50 mg/kg, ip by non-compartmental analysis; format: ADME, organism-based; conditions: in vivo
Method in brief: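 Male CF1 mice, single ip 50 mg/kg in 0.9% saline, 3 animals per time point sampled 0.03–2 h; heparinized blood. AUMC0→t computed by trapezoidal rule to last point (2 h); non-compartmental analysis.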

[8] = Cytotoxicity against human U87MG cells assessed as cell viability at 1000 uM after 72 hrs by neutral red uptake-based assay relative to control; design: species or system U-87MG ATCC; conditions: read-out: Activity; method in brief: as §2
U-87 MG [9] = experiment: In-vivo inhibition of cell proliferation in human U87MG cells xenografted in BALB/c nude mouse at 50 mg/kg, ip after 14 days by Ki-67b-staining based assay; format: functional, organism-based; conditions: U-87MG ATCC
Method in brief: (§3)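 Male BALB/c nude mice implanted subcutaneously with 5 x 10⁵ U-87 MG cells in the right flank. Treated IP at 50 mg/kg/day for 14 days, with saline controls, starting once tumors reached about 50 mm³. Tumors fixed in formaldehyde and cut at 3 µm. Citrate pH 6 antigen retrieval.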

[10] = Cytotoxicity against African green monkey Vero cells assessed as cell viability at 50 uM after 72 hrs by neutral red uptake-based assay relative to control; conditions: chlorocebus sabaeus, read-out: Activity; method in brief: as §1
[11] = Cytotoxicity against mouse RAW264.7 cells assessed as cell viability at 1000 uM after 72 hrs by neutral red uptake-based assay relative to control; conditions: read-out: Activity; method in brief: as §2
[12] = Cmax in CF1 mouse at 50 mg/kg, ip by non-compartmental analysis; format: ADME, organism-based; design: dose 50 mg/kg, route intraperitoneal; conditions: in vivo
Method in brief: (§4)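 Male CF1 mice received a single ip injection of 50 mg/kg in 0.9% saline; 3 animals per time point, killed 0.03, 0.08, 0.25, 0.5, 1 and 2 h after dosing; blood collected in heparin tubes.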

[13] = Cytotoxicity against human U87MG cells assessed as cell viability at 250 uM after 72 hrs by neutral red uptake-based assay relative to control; design: species or system U-87MG ATCC; conditions: read-out: Activity; method in brief: as §2
[14] = Cytotoxicity against human HepG2 cells assessed as cell viability at 100 uM after 72 hrs by MTT assay relative to control; format: cell-based; conditions: read-out: Activity; method in brief: as §1
[15] = Cytotoxicity against human HaCaT cells assessed as cell viability at 500 uM after 72 hrs by neutral red uptake-based assay relative to control; conditions: read-out: Activity; method in brief: as §1
[16] = Elimination half life in CF1 mouse at 50 mg/kg, ip by non-compartmental analysis; format: ADME, organism-based; conditions: in vivo
[17] = Cytotoxicity against human HaCaT cells assessed as cell viability at 25 uM after 72 hrs by neutral red uptake-based assay relative to control; conditions: read-out: Activity; method in brief: as §1
[18] = Cytotoxicity against African green monkey Vero cells assessed as cell viability at 250 uM after 72 hrs by neutral red uptake-based assay relative to control; conditions: chlorocebus sabaeus, read-out: Activity; method in brief: as §1
U-87 MG [19] = experiment: Induction of apoptosis in human U87MG cells xenografted in BALB/c nude mouse assessed as caspase-3 levels at 50 mg/kg, ip after 14 days by immunohistochemistry; format: functional, organism-based; conditions: U-87MG ATCC; method in brief: as §3
[20] = Cytotoxicity against mouse RAW264.7 cells assessed as cell viability at 250 uM after 72 hrs by neutral red uptake-based assay relative to control; conditions: read-out: Activity; method in brief: as §2
[21] = AUCt in CF1 mouse at 50 mg/kg, ip by non-compartmental analysis; format: ADME, organism-based; conditions: in vivo; method in brief: as §4
[22] = Cytotoxicity against mouse RAW264.7 cells assessed as cell viability at 100 uM after 72 hrs by neutral red uptake-based assay relative to control; conditions: read-out: Activity; method in brief: as §2
[23] = Cytotoxicity against human HaCaT cells assessed as cell viability at 50 uM after 72 hrs by neutral red uptake-based assay relative to control; conditions: read-out: Activity; method in brief: as §1
U-87 MG [24] = experiment: Antitumor activity against human U87MG cells xenografted in BALB/c nude mouse assessed as tumor growth inhibition 50 mg/kg/day, ip administered for 14 days; format: functional, organism-based; conditions: U-87MG ATCC
Method in brief: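 5 x 10⁵ U-87 MG cells implanted subcutaneously in right flank of male BALB/c nude mice; at about 50 mm³, randomized to saline or ip 50 mg/kg/day, with temozolomide 50 mg/kg/day in the combination arm, for 14 days. Relative tumor volume = volume on day / day 0; TGI on day 14 = [1 − RTV treated/RTV control] x 100. Two-way ANOVA with Bonferroni.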

[25] = Cytotoxicity against African green monkey Vero cells assessed as cell viability at 25 uM after 72 hrs by neutral red uptake-based assay relative to control; conditions: chlorocebus sabaeus, read-out: Activity; method in brief: as §1
[26] = Cytotoxicity against human HepG2 cells assessed as cell viability at 250 uM after 72 hrs by neutral red uptake-based assay relative to control; conditions: read-out: Activity; method in brief: as §1
U-87 MG [27] = experiment: Anti-angiogenic activity in tumor of human U87MG cells xenografted in nude BALB/c mouse assessed as reduction in CD31 staining at 50 mg/kg, ip administered for 14 days by immunohistochemistry; format: functional, organism-based; conditions: U-87MG ATCC
Method in brief: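 Male nude mice bearing subcutaneous right-flank xenografts of 5 x 10⁵ U-87 MG cells; dosing began at about 50 mm³ tumors, ip daily for 14 days. Tumors formalin-fixed, paraffin sections 3 µm; citrate pH 6 antigen retrieval at 95-98 °C; primary antibody overnight at 4 °C, HRP secondary, DAB. Positive area quantified by optical density at x200, 4 images per tumor; mean ± SEM, one-way ANOVA with Dunnett.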

[28] = Cytotoxicity against human U87MG cells assessed as cell viability at 500 uM after 72 hrs by neutral red uptake-based assay relative to control; design: species or system U-87MG ATCC; conditions: read-out: Activity; method in brief: as §2
[29] = Cytotoxicity against human HepG2 cells assessed as cell viability at 500 uM after 72 hrs by MTT assay relative to control; format: cell-based; conditions: read-out: Activity; method in brief: as §1

O=c1[nH]c(CNC(CO)CO)c(I)c(=O)[nH]1
viability at 72 h, 100 µM [1]: 96% | viability at 72 h, 1000 µM [2]: 72% | viability at 72 h, 25 µM [3]: 105% | k el [4]: 0.000383 s⁻¹ | viability at 72 h, 500 µM [5]: 90% | viability at 72 h, 25 µM [6]: 103% | AUMCt [7]: 6.3 µg·h²/mL | viability at 72 h, 1000 µM [8]: 72% | inhibition (U-87 MG [9]): inactive | viability at 72 h, 50 µM [10]: 112% | viability at 72 h, 1000 µM [11]: 48% | Cmax [12]: 34800 ng/mL | viability at 72 h, 250 µM [13]: 98% | viability at 72 h, 100 µM [14]: 100% | viability at 72 h, 500 µM [15]: 95% | beta t1/2 [16]: 30 min | viability at 72 h, 25 µM [17]: 100% | viability at 72 h, 250 µM [18]: 103% | Activity (U-87 MG [19]): inactive | viability at 72 h, 250 µM [20]: 85% | AUC(0-t) [21]: 16900 ng·h/mL | viability at 72 h, 100 µM [22]: 97% | viability at 72 h, 50 µM [23]: 110% | TGI (U-87 MG [24]): Active | viability at 72 h, 25 µM [25]: 108% | viability at 72 h, 250 µM [26]: 98% | Activity (U-87 MG [27]): Active | viability at 72 h, 500 µM [28]: 93% | viability at 72 h, 500 µM [29]: 94%
